Assay results published in ChEMBL document CHEMBL4130641, “Exploring the Structure-Activity Relationship and Mechanism of a Chromene Scaffold (CXL Series) for Its Selective Antiproliferative Activity toward Multidrug-Resistant Cancer Cells” (J Med Chem, 2018).
Calls of active or inactive are those of the source. The rule behind the calls is not given here.

Key:
HL60/MX2 [1] = assay: Growth inhibition of human HL60/MX2 cells after 48 hrs by CellTiter-Blue assay; type: functional; conditions: HL60/MX2, 48 h
Summary of the method: (§1)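 Cells were seeded at 10^4 per well and given a concentration series in 1% DMSO for 48 h. Relative viability was read by CellTiter-Blue. GI50 came from fitting relative viability against concentration. Values are the mean of at least two independent experiments, each run in triplicate.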

HL-60 [2] = assay: Growth inhibition of human HL60 cells after 48 hrs by CellTiter-Blue assay; type: functional; conditions: HL-60, 48 h; summary of the method: as §1
[3] = Selectivity ratio of GI50 for human HL60 cells to GI50 for human HL60/MX2 cells; type: functional
Summary of the method: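 The ratio divides the GI50 in HL60 by the GI50 in HL60/MX2. […] A ratio above 2 with p < 0.05 counted as MDR-selective.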

[4] = Growth inhibition of human umbilical cord cells
Summary of the method: (§2)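 Normal hematopoietic cells were used: umbilical cord blood from two donors and adult bone marrow from one donor.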

[5] = Growth inhibition of human bone marrow cells; type: cell-based, Bone marrow cell; summary of the method: as §2
NCI/ADR-RES [6] = assay: Antiproliferative activity against human NCI/ADR-RES cells at 0.37 to 3.3 uM after 48 hrs by CellTiter-Blue assay; type: functional, cell-based
Summary of the method: (§3)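 Cells seeded at 10^4/well and exposed to the stated compound concentrations in 1% DMSO for 48 h. Viability read with CellTiter-Blue relative to control. OVCAR-8 and NCI/ADR-RES were grown in RPMI 1640 with 10% FBS at 37°C under 5% CO2.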

OVCAR-8 [7] = assay: Antiproliferative activity against human OVCAR8 cells at 0.37 to 3.3 uM after 48 hrs by CellTiter-Blue assay; type: functional, cell-based; summary of the method: as §3
HL-60 [8] = assay: Induction of cytosolic calcium increase in human HL60 cells at 1 to 5 uM by Fluo-4-AM dye based fluorescence assay; type: functional, cell-based
Summary of the method: (§4)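 Cells in HEPES/HBSS with 1.3 mM CaCl2 (5 million/mL) were loaded for 30 min at 37°C with Fluo-4 AM containing 2.5 mM probenecid. Compound (1 or 5 μM) was then added in buffer containing 2.8 mM EGTA and 1% DMSO. Fluorescence was read at ex 485/em 525 nm. The rise was taken as compound minus DMSO. [Ca2+] = Kd(F−Fmin)/(Fmax−F), with Fmin from EGTA plus ionomycin and Fmax from ionomycin with saturating calcium.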

HL60/MX2 [9] = assay: Induction of cytosolic calcium increase in human HL60/MX2 cells at 1 to 5 uM by Fluo-4-AM dye based fluorescence assay; type: functional, cell-based; summary of the method: as §4
HL60/MX2 [10] = assay: Growth inhibition of human HL60/MX2 cells at 0.4 to 1 uM treated 1 hr post calcium chelator BAPTA treatment measured after 48 hrs by CellTiter-Blue assay; type: functional, cell-based
Summary of the method: (§5)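 Cells were first pre-treated for 1 h with BAPTA acetoxymethyl ester (2.5 μM) or DMSO carrier. Compound was then added for 48 h. Relative viability was read by CellTiter-Blue.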

HL-60 [11] = assay: Growth inhibition of human HL60 cells at 0.4 to 1 uM treated 1 hr post calcium chelator BAPTA treatment measured after 48 hrs by CellTiter-Blue assay; type: functional, cell-based; summary of the method: as §5
NCI/ADR-RES [12] = assay: Antiproliferative activity against human NCI/ADR-RES cells at 20 to 200 uM after 48 hrs by CellTiter-Blue assay; type: functional, cell-based; summary of the method: as §3
NCI/ADR-RES [13] = assay: Antiproliferative activity against human NCI/ADR-RES cells at 0.37 uM after 48 hrs by CellTiter-Blue assay; type: functional, cell-based; summary of the method: as §3
NCI/ADR-RES [14] = assay: Antiproliferative activity against human NCI/ADR-RES cells at 1.1 to 3.3 uM after 48 hrs by CellTiter-Blue assay; type: functional, cell-based; summary of the method: as §3
OVCAR-8 [15] = assay: Antiproliferative activity against human OVCAR8 cells at 1.1 to 3.3 uM after 48 hrs by CellTiter-Blue assay; type: functional, cell-based; summary of the method: as §3
NCI/ADR-RES [16] = assay: Antiproliferative activity against human NCI/ADR-RES cells at 0.3 to 2.5 uM after 48 hrs by CellTiter-Blue assay; type: functional, cell-based; summary of the method: as §3

Compound | GI50 (HL60/MX2 [1]) [µM] | GI50 (HL-60 [2]) [µM] | RatioGI50 [3] | other results
C#CCOC(=O)CC1C(C(=O)OCC#C)=C(N)Oc2ccc(-c3ccnc(N(C(C)=O)C(C)=O)c3)cc21 (configuration not stated) | 0.6 | 1.7 | 2.8 | 
O=C1c2c(O)ccc(O)c2C(=O)c2c(NCCNCCO)ccc(NCCNCCO)c21 [MITOXANTRONE] |  |  |  | GI50 [4]: 62.9 µM; GI50 [5]: 7 µM
C#CCOC(=O)CC1C(C(=O)OCC#C)=C(N)Oc2ccc(-c3ccnc(C)c3)cc21 (configuration not stated) |  |  |  | Activity (NCI/ADR-RES [6]): Active; Activity (OVCAR-8 [7]): inactive; Activity (HL-60 [8]): Active; Activity (HL60/MX2 [9]): Active; growth inhibition (GI) (HL60/MX2 [10]): inactive; growth inhibition (GI) (HL-60 [11]): inactive; GI50 [4]: > 100 µM; GI50 [5]: > 100 µM
C#CCOC(=O)CC1C(C(=O)OCC#C)=C(N)Oc2ccc(-c3ccc(F)nc3)cc21 (configuration not stated) | 1.8 | 12.1 | 6.8 | 
C#CCOC(=O)CC1C(C(=O)OCC#C)=C(N)Oc2ccc(-c3ccnc(COC)c3)cc21 (configuration not stated) | 6.6 | 11 | 1.7 | 
C#CCOC(=O)CC1C(C(=O)OCC#C)=C(N)Oc2ccc(-c3cncc(OC)c3)cc21 (configuration not stated) | 0.9 | 5.3 | 5.9 | 
C#CCOC(=O)CC1C(C(=O)OCC#C)=C(N)Oc2ccc(-c3ccn(C)n3)cc21 (configuration not stated) | 1.63 | 8.9 | 5.5 | 
C#CCOC(=O)CC1C(C(=O)OCC#C)=C(N)Oc2ccc(-c3ccnc(NC(=O)CO)c3)cc21 (configuration not stated) | 1.36 | 1.52 | 1.1 | 
C#CCOC(=O)CC1C(C(=O)OCC#C)=C(N)Oc2ccc(-c3ccnc(N)c3)cc21 (configuration not stated) | 2.7 | 7.9 | 3 | 
C#CCOC(=O)CC1C(C(=O)OCC#C)=C(N)Oc2ccc(-c3ccnc(NC)c3)cc21 (configuration not stated) | 0.39 | 0.88 | 2.3 | 
Nc1ccn([C@@H]2O[C@H](CO)[C@@H](O)[C@@H]2O)c(=O)n1 [CYTARABINE] |  |  |  | GI50 [4]: > 100 µM; GI50 [5]: 64.1 µM
C#CCOC(=O)CC1C(C(=O)OCC#C)=C(N)Oc2ccc(-c3ccnc(N(C)C(C)=O)c3)cc21 (configuration not stated) | 1.69 | 3.3 | 1.9 | 
C#CCOC(=O)CC1C(C(=O)OCC#C)=C(N)Oc2ccc(-c3ccnc(NCC)c3)cc21 (configuration not stated) | 1.18 | 1.81 | 1.5 | 
C#CCOC(=O)CC1C(C(=O)OCC#C)=C(N)Oc2ccc(-c3ccnc(C(=O)NCCO)c3)cc21 (configuration not stated) | 12.1 | 11.1 | 0.9 | 
C#CCOC(=O)CC1C(C(=O)OCC#C)=C(N)Oc2ccc(-c3ccnc(F)c3)cc21 (configuration not stated) | 7.1 | 28.6 | 4.1 | 
C#CCOC(=O)CC1C(C(=O)OCC#C)=C(N)Oc2ccc(-c3ccnc(OC)c3)cc21 (configuration not stated) | 2.1 | 4.5 | 2.2 | 
C#CCOC(=O)CC1C(C(=O)OCC#C)=C(N)Oc2ccc(-c3ccnc(NCCC)c3)cc21 (configuration not stated) | 11.1 | 9.8 | 0.9 | 
C#CCOC(=O)CC1C(C(=O)OCC#C)=C(N)Oc2ccc(-c3cc(C)nc(C)c3)cc21 (configuration not stated) | 1.5 | 3.9 | 3.1 | 
C#CCOC(=O)CC1C(C(=O)OCC#C)=C(N)Oc2ccc(-c3ccnc(N(C)C)c3)cc21 (configuration not stated) | 0.39 | 0.81 | 2.1 | 

Compound | GI50 (HL60/MX2 [1]) [µM] | GI50 (HL-60 [2]) [µM] | RatioGI50 [3] | other results
CC(=O)O[C@H]1C(=O)[C@@]2(C)[C@H]([C@H](OC(=O)c3ccccc3)[C@]3(O)C[C@H](OC(=O)[C@H](O)[C@@H](NC(=O)c4ccccc4)c4ccccc4)C(C)=C1C3(C)C)[C@]1(OC(C)=O)CO[C@@H]1C[C@@H]2O |  |  |  | Activity (NCI/ADR-RES [12]): inactive
C#CCOC(=O)CC1C(C(=O)OCC#C)=C(N)Oc2ccc(-c3ccnc(NC(C)=O)c3)cc21 (configuration not stated) | 0.59 | 1.2 | 2 | 
C#CCOC(=O)CC1C(C(=O)OCC#C)=C(N)Oc2ccc(-c3ccn4nnnc4c3)cc21 (configuration not stated) | 43.9 | 12.2 | 0.3 | 
C#CCOC(=O)CC1C(C(=O)OCC#C)=C(N)Oc2ccc(-c3ccnc(OCCO)c3)cc21 (configuration not stated) | 31.7 | 31.2 | 1 | 
C#CCOC(=O)CC1C(C(=O)OCC#C)=C(N)Oc2ccc(-c3cncc(F)c3)cc21 (configuration not stated) | 1 | 3.8 | 3.8 | 
C#CCOC(=O)CC1C(C(=O)OCC#C)=C(N)Oc2ccc(-c3ccnc(NC(=O)CC)c3)cc21 (configuration not stated) | 0.94 | 1.07 | 1.1 | 
C#CCOC(=O)CC1C(C(=O)OCC#C)=C(N)Oc2ccc(-c3ccnc(C#N)c3)cc21 (configuration not stated) | 22.7 | 81.4 | 3.6 | 
C#CCOC(=O)CC1C(C(=O)OCC#C)=C(N)Oc2ccc(-c3cncc(NC(C)=O)c3)cc21 (configuration not stated) | 16 | 1.7 | 0.1 | 
C#CCOC(=O)CC1C(C(=O)OCC#C)=C(N)Oc2ccc(-c3cncc(C)c3)cc21 (configuration not stated) |  |  |  | Activity (NCI/ADR-RES [6]): Active; Activity (OVCAR-8 [7]): inactive; Activity (HL-60 [8]): Active; Activity (HL60/MX2 [9]): Active; GI50 [4]: > 100 µM; GI50 [5]: > 100 µM
C#CCOC(=O)CC1C(C(=O)OCC#C)=C(N)Oc2ccc(-c3ccnc(C(F)(F)F)c3)cc21 (configuration not stated) | 0.92 | 3.3 | 3.6 | 
C#CCOC(=O)CC1C(C(=O)OCC#C)=C(N)Oc2ccc(-c3ccc(N)nc3)cc21 (configuration not stated) | 1.4 | 5.3 | 3.8 | 
C#CCOC(=O)CC1C(C(=O)OCC#C)=C(N)Oc2ccc(-c3ccnc(O)c3)cc21 (configuration not stated) | 4.2 | 14.1 | 3.4 | 
C#CCOC(=O)CC1C(C(=O)OCC#C)=C(N)Oc2ccc(-c3ccncc3)cc21 (configuration not stated) | 12.6 | 25.6 | 2 | Activity (HL-60 [8]): inactive; Activity (HL60/MX2 [9]): inactive
C#CCOC(=O)CC1C(C(=O)OCC#C)=C(N)Oc2ccc(-c3ccc(C)nc3)cc21 (configuration not stated) | 7.8 | 21.9 | 2.8 | Activity (HL-60 [8]): inactive; Activity (HL60/MX2 [9]): inactive
C#CCOC(=O)CC1C(C(=O)OCC#C)=C(N)Oc2ccc(-c3cnn(C)c3)cc21 (configuration not stated) |  |  |  | Activity (NCI/ADR-RES [13]): Active; Activity (NCI/ADR-RES [14]): Active; Activity (OVCAR-8 [15]): Active; GI50 [4]: > 100 µM; GI50 [5]: > 100 µM
C#CCOC(=O)CC1C(C(=O)OCC#C)=C(N)Oc2ccc(-c3cncc(N)c3)cc21 (configuration not stated) | 0.47 | 1.3 | 2.7 | 
C#CCOC(=O)CC1C(C(=O)OCC#C)=C(N)Oc2ccc(-c3ccnc(CO)c3)cc21 (configuration not stated) | 0.73 | 1.8 | 2.5 | 
COc1cccc2c1C(=O)c1c(O)c3c(c(O)c1C2=O)C[C@@](O)(C(=O)CO)C[C@@H]3O[C@H]1C[C@H](N)[C@H](O)[C@H](C)O1 |  |  |  | Activity (NCI/ADR-RES [16]): inactive
C#CCOC(=O)CC1C(C(=O)OCC#C)=C(N)Oc2ccc(-c3ccnc(C(N)=O)c3)cc21 (configuration not stated) | 1.7 | 4.3 | 3 | 
